The values that follow come from article PMC10262780 (Nature structural & molecular biology, 2022).

Square brackets hold non-standard residues; d marks the D form. Ends that are not written are not given here. * marks the point of attachment. FITC = O=C1OC2(c3ccc(O)cc3Oc3cc(O)ccc32)c2ccc(NC(=S)*)cc21; pS = N[C@@H](COP(=O)(O)O)C(=O)O

Experiment [1] concerns the target human Retinoblastoma protein AB domain with a stabilizing loop deletion (372-787Δ582-642) (human) (UniProt P06400). The experiment in a line: fluorescence polarisation.
Experiment [2] addresses T1, Rb (human Retinoblastoma protein AB domain) (Homo sapiens, UniProt P06400, DEL582-642).
T1 sequence (P06400 with tags, fused parts or gaps DEL582-642): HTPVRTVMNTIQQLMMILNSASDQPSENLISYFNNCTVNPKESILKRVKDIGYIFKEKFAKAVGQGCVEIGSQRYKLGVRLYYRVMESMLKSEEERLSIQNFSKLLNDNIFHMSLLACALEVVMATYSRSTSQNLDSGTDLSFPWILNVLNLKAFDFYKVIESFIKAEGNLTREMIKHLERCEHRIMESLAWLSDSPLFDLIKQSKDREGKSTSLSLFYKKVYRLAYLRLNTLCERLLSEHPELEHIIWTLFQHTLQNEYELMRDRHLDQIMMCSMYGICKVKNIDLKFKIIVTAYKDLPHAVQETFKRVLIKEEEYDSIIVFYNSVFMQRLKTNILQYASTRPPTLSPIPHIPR
Description: Isothermal titration calorimetry. The settings on record: ITC. The class given is binding. An outline of the steps: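 Human Rb AB domain (residues 372–787, loop 582–642 deleted), expressed in E. coli, in the cell at 5–30 µM. Peptide/protein titrant in the syringe at 50–300 µM. Cell and syringe samples co-dialysed 48 h at 4 °C in 20 mM sodium phosphate pH 7.0, 200 mM NaCl, 5 mM 2-mercaptoethanol, then degassed. Run at 20.0 °C unless stated, also 10–30 °C. 28 × 10-µl or 13 × 3-µl injections; enthalpy per mole of injectant fitted to a single-site model.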
A general note: Isothermal titration calorimetry measures the heat released or taken up as one component is titrated into another.

For experiment [3], the target named is T2, human Retinoblastoma protein AB domain with a stabilizing loop deletion (372-787Δ582-642) (human, UniProt P06400 372-787, Δ582–642).
T2 sequence (looked up): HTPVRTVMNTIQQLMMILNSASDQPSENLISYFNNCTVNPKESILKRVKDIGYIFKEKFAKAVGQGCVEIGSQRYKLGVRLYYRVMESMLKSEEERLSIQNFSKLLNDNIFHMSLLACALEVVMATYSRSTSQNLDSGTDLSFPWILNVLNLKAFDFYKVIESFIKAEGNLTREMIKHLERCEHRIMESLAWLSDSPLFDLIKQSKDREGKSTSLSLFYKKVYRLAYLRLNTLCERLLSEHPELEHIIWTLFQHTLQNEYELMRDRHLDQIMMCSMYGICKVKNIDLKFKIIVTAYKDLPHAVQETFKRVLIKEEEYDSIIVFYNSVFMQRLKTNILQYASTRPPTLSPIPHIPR
The experiment in a line: fluorescence polarisation. For orientation: Fluorescence polarisation rises when a labelled molecule tumbles more slowly, as on binding a larger partner.

The next experiment deals with DNA. Conditions: Oct-1 binding to DNA; cited from earlier work.
Experiment [4] addresses T2, human Retinoblastoma protein AB domain …. Description: fluorescence polarisation. This is another data set of the same source.
Experiment [5] has as its target T3, Rb (human Retinoblastoma protein AB domain, 372–787Δ582–642) (Homo sapiens, UniProt P06400, DEL582-642).
T3 sequence (P06400 with tags, fused parts or gaps DEL582-642): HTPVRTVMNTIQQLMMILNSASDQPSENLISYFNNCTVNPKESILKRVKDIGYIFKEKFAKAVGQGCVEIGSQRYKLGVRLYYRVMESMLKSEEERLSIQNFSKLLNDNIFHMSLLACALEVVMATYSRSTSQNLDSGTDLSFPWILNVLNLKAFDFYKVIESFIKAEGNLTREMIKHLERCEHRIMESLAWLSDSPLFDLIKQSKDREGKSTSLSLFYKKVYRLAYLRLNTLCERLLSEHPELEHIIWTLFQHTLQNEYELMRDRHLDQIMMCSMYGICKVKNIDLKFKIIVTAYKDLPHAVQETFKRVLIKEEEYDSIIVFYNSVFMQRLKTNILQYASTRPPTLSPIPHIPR
The experiment in a line: Fluorescence polarization direct titration of FITC-labelled constructs with Rb. The class given is binding.

Experiment [6] concerns the target T1, Rb (human Retinoblastoma protein AB domain). Description: E2F competition. Conditions: MBP fusion protein, competition experiment. The class given is binding.
Experiment [7] deals with T2, human Retinoblastoma protein AB domain …. The experiment in a line: fluorescence polarisation + ITC.
The target is the same in experiment [8]. The experiment in a line: ITC.
Setting [9] is: from direct titration KD values.

As to “Hum-2–2x: tandem repeat of the Hum-2 (HAdV40) linker between the HAdV5 E1AE2F and E1A_(LxCxE) motifs, MBP fusion”, in experiment [1], the KD/KD,E1AWT was determined as 1.1.

Consider 116-VPEVIDLTCHEAGFPP-131 [E1ALxCxE], for which the “thermodynamic origin of binding to Rb” value in experiment [2] (20 mM Sodium Phosphate pH 7.0, 200 mM NaCl, 5mM 2-mercapto ethanol, 20 °C) is “enthalpically driven”.

B1: FITC-labelled E1A_(LxCxE) peptide (HAdV5 E1A 116-131) (peptide)
peptide: {FITC}-VPEVIDLTCHEAGFPP
Consider B1, for which, in experiment [3], the binding result was “binds”.

B2: Oct-1: POU domain activator Oct-1 binding to DNA (protein, UniProt P14859 1-743, looked up)
POU domain, class 2, …: MNNPSETSKPSMESGDGNTGTQTNGLDFQKQPVPVGGAISTAQAQAFLGHLHQVQLAGTSLQAAAQSLNVQSKSNEESGDSQQPSQPSQQPSVQAAIPQTQLMLAGGQITGLTLTPAQQQLLLQQAQAQAQLLAAAVQQHSASQQHSAAGATISASAATPMTQIPLSQPIQIAQDLQQLQQLQQQNLNLQQFVLVHPTTNLQPAQFIISQTPQGQQGLLQAQNLLTQLPQQSQANLLQSQPSITLTSQPATPTRTIAATPIQTLPQSQSTPKRIDTPSLEEPSDLEELEQFAKTFKQRRIKLGFTQGDVGLAMGKLYGNDFSQTTISRFEALNLSFKNMCKLKPLLEKWLNDAENLSSDSSLSSPSALNSPGIEGLSRRRKKRTSIETNIRVALEKSFLENQKPTSEEITMIADQLNMEKEVIRVWFCNRRQKEKRINPPSSGGTSSSPIKAIFPSPTSLVATTPSLVTSSAATTLTVSPVLPLTSAAVTNLSVTGTSDTTSNNTATVISTAPPASSAVTSPSLSPSPSASASTSEASSASETSTTQTTSTPLSSPLGTSQVMVTASGLQTAAAAALQGAAQLPANASLAAMAAAAGLNPSLMAPSQFAAGGALLSLNPGTLSGALSPALMSNSTLATIQALASGGSLPITSLDATGNLVFANAGGAPNIVTAPLFLNPQNLSLLTSNPVSLVSAAAASAGNSAPVASLHATSTSAESIQNSLFTVASASGAASTTTTASKAQ
In general, Kd refers to a measure of binding affinity in units of concentration. For the molecule B2, on DNA, the Kd was 0.071 nM and the “affinity enhancement by tethering” value is reported as 2100 fold.

B3: FITC-labelled E1AΔE (domain or fragment)
chain: SHFEPPTAAAADLDVTAPEDPNEEAVSQIFPDSVMLAVQEGIDLLTFPPAPGSPEPPHLSRQPEQPEQRALGPVSMPNLVPEVIDLTCHEAGFPPSDDEDEEGEEFVLDY
modifications: FITC (fluorescein 5-isothiocyanate) on the N-terminus
Turning to B3, the binding result in experiment [3] was “binds”.

B4: MBP-E1AWT (uncleaved MBP fusion of HAdV5 E1A 36-146) (domain or fragment)
chain: SHFEPPTLHELYDLDVTAPEDPNEEAVSQIFPDSVMLAVQEGIDLLTFPPAPGSPEPPHLSRQPEQPEQRALGPVSMPNLVPEVIDLTCHEAGFPPSDDEDEEGEEFVLDY
In experiment [4], B4 gave a dissociation constant (Kd) of 0.075 ± 0.017 nM.

B5: E1AWT: adenovirus serotype 5 (HAdV5) Early 1A protein fragment (36–146), minimal Rb binding region (protein)
chain: SHFEPPTLHELYDLDVTAPEDPNEEAVSQIFPDSVMLAVQEGIDLLTFPPAPGSPEPPHLSRQPEQPEQRALGPVSMPNLVPEVIDLTCHEAGFPPSDDEDEEGEEFVLDY
modifications: left off: MBP, end not stated, cleaved
Regarding B5, the “Ceff obtained from the affinities of the construct and the isolated motifs” value in experiment [5] (Ceff=(KD,E2F*KD,LxCxE)/KD) amounted to 0.52 ± 0.09 mM. The “total ΔGBINDING” value in [5] (binding to Rb) was -14.24 kcal/mol. In addition, in [5] (setting [9]), the “affinity enhancement compared to E2F2” value was 40 fold and the “affinity enhancement compared to the individual E1A SLiMs” value is 4000 fold.

B6: MBP-E1AWT: uncleaved MBP fusion protein of E1AWT (protein)
chain: SHFEPPTLHELYDLDVTAPEDPNEEAVSQIFPDSVMLAVQEGIDLLTFPPAPGSPEPPHLSRQPEQPEQRALGPVSMPNLVPEVIDLTCHEAGFPPSDDEDEEGEEFVLDY
modifications: left off: MBP, end not stated, kept
For the molecule B6, the “binding affinity compared with cleaved E1AWT” value in experiment [6] is on record as “same binding affinity as cleaved E1AWT”.

B7: FITC-labelled E1AΔL (domain or fragment)
chain: SHFEPPTLHELYDLDVTAPEDPNEEAVSQIFPDSVMLAVQEGIDLLTFPPAPGSPEPPHLSRQPEQPEQRALGPVSMPNLVPEVIDAAAAAGFPPSDDEDEEGEEFVLDY
modifications: FITC (fluorescein 5-isothiocyanate) on the N-terminus
As to B7, the binding result in [3] is given as “binds”.

B8: E1AΔL: E1AWT variant with LxCxE motif mutated to poly-alanine (122-LTCHE-126Δ122-AAAA-125) (protein)
chain: SHFEPPTLHELYDLDVTAPEDPNEEAVSQIFPDSVMLAVQEGIDLLTFPPAPGSPEPPHLSRQPEQPEQRALGPVSMPNLVPEVIDAAAAAGFPPSDDEDEEGEEFVLDY
modifications: left off: MBP, end not stated, cleaved
As to B8, the “heat behaviour of binding to Rb (exothermic/endothermic)” value in [2] (Rb in cell, peptide/protein as titrant) is given as “endothermic”.

B9: E1A_(LxCxE-ACP) peptide (HAdV5 E1A 116-139, phosphorylated at Ser132) (peptide)
peptide: VPEVIDLTCHEAGFPP[pS]DDEDEEG
For B9, the “fold increase in binding affinity over E1A_(LxCxE)” value in [7] stood at 5 fold.

B10: Human E2F2 peptide (404-427) (peptide)
peptide: SPSLDQDDYLWGLEAGEGISDLFD
In the case of B10, the binding result in [8] is recorded as “binds”.
